Measured values: ChEMBL document CHEMBL2417382, “Derivatives of grindelic acid: from a non-active natural diterpene to synthetic antitumor derivatives” (2013)
Active and inactive are the calls of the source. The calls are words filed in the database; no cut-off is given here.

Tests used:
Format in all cases: functional
[1] = test system: T47D; assay: Antiproliferative activity against human T47D cells after 48 hrs by SRB assay
How it was run: (§1)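 Cells grown in RPMI 1640 with 5% heat-inactivated FCS and 2 mM L-glutamine. Seeded per well at 20,000 (WiDr), 15,000 (T-47D) or 10,000 (HeLa, SW1573, HBL-100). Dosing started the day after plating, in triplicate at 1–100 µM, with 0.25% DMSO as the vehicle control. After 48 h, TCA fixation, SRB staining and OD at 492 nm. Percentage growth calculated against untreated cells from OD at T0 and end, using NCI formulas.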

[2] = test system: HBL-100; assay: Antiproliferative activity against human HBL100 cells after 48 hrs by SRB assay; settings: HBL-100, 48 h; how it was run: as §1
[3] = test system: HeLa; assay: Antiproliferative activity against human HeLa cells after 48 hrs by SRB assay; how it was run: as §1
[4] = test system: WiDr; assay: Antiproliferative activity against human WiDr cells after 48 hrs by SRB assay; how it was run: as §1
[5] = test system: SW1573; assay: Antiproliferative activity against human SW1573 cells after 48 hrs by SRB assay; settings: SW1573, 48 h; how it was run: as §1

## CC1=CC[C@H]2C(C)(C)CCC[C@]2(C)[C@@]12CC[C@@](C)(CCOC(=O)NCCCN(C)C)O2
[1]
  GI50: 4.3 µM
[2]
  GI50: 6.1 µM
[3]
  GI50: 7.8 µM
[4]
  GI50: 1.4 µM
[5]
  GI50: 8 µM

## CCOC(=O)/C=C/C[C@]1(C)CC[C@@]2(O1)C(C)=CC[C@H]1C(C)(C)CCC[C@@]12C
[1]
  GI50: 32 µM
[2]
  GI50: 16 µM
[3]
  GI50: 19 µM
[4]
  GI50: 35 µM
[5]
  GI50: 18 µM

## CC1=CC[C@H]2C(C)(C)CC[C@H](O)[C@]2(C)[C@@]12CC[C@@](C)(CC(=O)O)O2
[1]
  GI50: > 100 µM
[2]
  GI50: > 100 µM
[3]
  GI50: > 100 µM
[4]
  GI50: > 100 µM
[5]
  GI50: > 72 µM

## C#Cc1cccc(-c2cn(CC[C@]3(C)CC[C@@]4(O3)C(C)=CC[C@H]3C(C)(C)CCC[C@@]34C)nn2)c1
[1]
  GI50: > 100 µM
[2]
  GI50: > 100 µM
[3]
  GI50: > 100 µM
[4]
  GI50: > 100 µM
[5]
  GI50: > 100 µM

## CC1=CC[C@H]2C(C)(C)CCC[C@]2(C)[C@@]12CC[C@@](C)(CCN=[N+]=[N-])O2
[1]
  GI50: > 100 µM
[2]
  GI50: > 100 µM
[3]
  GI50: > 100 µM
[4]
  GI50: > 100 µM
[5]
  GI50: > 100 µM

## C#CCNC(=O)OCC[C@]1(C)CC[C@@]2(O1)C(C)=CC[C@H]1C(C)(C)CCC[C@@]12C
[1]
  GI50: 16 µM
[2]
  GI50: 14 µM
[3]
  GI50: 14 µM
[4]
  GI50: 12 µM
[5]
  GI50: 13 µM

## CC1=CC[C@H]2C(C)(C)CCC[C@]2(C)[C@@]12CC[C@@](C)(C[C@H]1O[C@@H]1CO)O2
[1]
  GI50: 15 µM
[2]
  GI50: 16 µM
[3]
  GI50: 17 µM
[4]
  GI50: 17 µM
[5]
  GI50: 18 µM

## COC(=O)C[C@]1(C)CC[C@@]2(O1)C(C)=CC[C@H]1C(C)(C)CCC[C@@]12C
[1]
  GI50: 19 µM
[2]
  GI50: 17 µM
[3]
  GI50: 16 µM
[4]
  GI50: 23 µM
[5]
  GI50: 18 µM

## C#CC[C@]1(C)CC[C@@]2(O1)C(C)=CC[C@H]1C(C)(C)CCC[C@@]12C
[1]
  GI50: 28 µM
[2]
  GI50: 17 µM
[3]
  GI50: 16 µM
[4]
  GI50: 4.8 µM
[5]
  GI50: 15 µM

## CC[C@@]1(O)C(=O)OCc2c1cc1n(c2=O)Cc2cc3ccccc3nc2-1 [CAMPTOTHECIN]
[1]
  GI50: 2 µM
[2]
  GI50: 0.23 µM
[3]
  GI50: 0.6 µM
[4]
  GI50: 1.8 µM
[5]
  GI50: 0.25 µM

## CCCCCCCCCCc1cn(CC[C@]2(C)CC[C@@]3(O2)C(C)=CC[C@H]2C(C)(C)CCC[C@@]23C)nn1
[1]
  GI50: 44 µM
[2]
  GI50: 16 µM
[3]
  GI50: 25 µM
[4]
  GI50: 15 µM
[5]
  GI50: 15 µM

## CC1=CC[C@H]2C(C)(C)CCC[C@]2(C)[C@@]12CC[C@@](C)(CC(=O)N(Cc1ccccc1)C(C)(C)C(=O)Nc1c(C)cccc1C)O2
[1]
  GI50: 31 µM
[2]
  GI50: 8.9 µM
[3]
  GI50: 11 µM
[4]
  GI50: 38 µM
[5]
  GI50: 5.1 µM

## CC1=CC[C@H]2C(C)(C)CCC[C@]2(C)[C@@]12CC[C@@](C)(CCn1cc(CCCCc3cn(CC[C@]4(C)CC[C@@]5(O4)C(C)=CC[C@H]4C(C)(C)CCC[C@@]45C)nn3)nn1)O2
[1]
  GI50: 4.3 µM
[2]
  GI50: 2.9 µM
[3]
  GI50: 2.7 µM
[5]
  GI50: 3 µM

## CC1=CC[C@H]2C(C)(C)CCC[C@]2(C)[C@@]12CC[C@@](C)(CC(=O)O)O2
[1]
  GI50: 69 µM
[2]
  GI50: 46 µM
[3]
  GI50: 60 µM
[4]
  GI50: 57 µM
[5]
  GI50: 49 µM

## CC1=CC[C@H]2C(C)(C)CCC[C@]2(C)[C@@]12CC[C@@](C)(C/C=C/CO)O2
[1]
  GI50: 17 µM
[2]
  GI50: 17 µM
[3]
  GI50: 18 µM
[4]
  GI50: 17 µM
[5]
  GI50: 17 µM

## CC1=CC[C@H]2C(C)(C)CCC[C@]2(C)[C@@]12CC[C@@](C)(CC(=O)N(c1ccccc1)C(C)(C)C(=O)NC(C)(C)C)O2
[1]
  GI50: 5.3 µM
[2]
  GI50: 5.4 µM
[3]
  GI50: 5.7 µM
[4]
  GI50: 6.8 µM
[5]
  GI50: 5.8 µM

## CC1=CC[C@H]2C(C)(C)CCC[C@]2(C)[C@@]12CC[C@@](C)(CC(=O)N(Cc1ccccc1)C(C)(C)C(=O)NCCN1CCOCC1)O2
[1]
  GI50: 19 µM
[2]
  GI50: 16 µM
[3]
  GI50: 18 µM
[4]
  GI50: 12 µM
[5]
  GI50: 16 µM

## CC1=CC[C@H]2C(C)(C)CCC[C@]2(C)[C@@]12CC[C@@](C)(CC=O)O2
[1]
  GI50: 26 µM
[2]
  GI50: 14 µM
[3]
  GI50: 17 µM
[4]
  GI50: 15 µM
[5]
  GI50: 17 µM

## CC1=CC[C@H]2C(C)(C)CCC[C@]2(C)[C@@]12CC[C@@](C)(CC(=O)N(Cc1ccccc1)C(C)(C)C(=O)NC(C)(C)C(C)(C)C)O2
[1]
  GI50: 40 µM
[2]
  GI50: 10 µM
[3]
  GI50: 30 µM
[4]
  GI50: 49 µM
[5]
  GI50: 14 µM

## CC1=CC[C@H]2C(C)(C)CCC[C@]2(C)[C@@]12CC[C@@](C)(CC(=O)N(Cc1ccccc1)C(C)(C)C(=O)NC1CCCCC1)O2
[1]
  GI50: 4.4 µM
[2]
  GI50: 3.7 µM
[3]
  GI50: 4.7 µM
[4]
  GI50: 5.1 µM
[5]
  GI50: 3.6 µM

## CC1=CC[C@H]2C(C)(C)CCC[C@]2(C)[C@@]12CC[C@@](C)(C[C@@H]1O[C@H]1CO)O2
[1]
  GI50: 16 µM
[2]
  GI50: 16 µM
[3]
  GI50: 17 µM
[4]
  GI50: 19 µM
[5]
  GI50: 18 µM

## CCCCNC(=O)C(C)(C)N(Cc1ccccc1)C(=O)C[C@]1(C)CC[C@@]2(O1)C(C)=CC[C@H]1C(C)(C)CCC[C@@]12C
[1]
  GI50: 3 µM
[2]
  GI50: 1.9 µM
[3]
  GI50: 2.9 µM
[4]
  GI50: 3.1 µM
[5]
  GI50: 1.8 µM

## CC1=CC[C@H]2C(C)(C)CCC[C@]2(C)[C@@]12CC[C@@](C)(CC(=O)N(Cc1ccccc1)C(C)(C)C(=O)NCc1ccccc1)O2
[1]
  GI50: 1.9 µM
[2]
  GI50: 0.95 µM
[3]
  GI50: 1.6 µM
[4]
  GI50: 1.8 µM
[5]
  GI50: 1.2 µM

## CC1=CC[C@H]2C(C)(C)CCC[C@]2(C)[C@@]12CC[C@@](C)(CCOC(=O)n1ccnc1)O2
[1]
  GI50: 17 µM
[2]
  GI50: 16 µM
[3]
  GI50: 18 µM
[4]
  GI50: 13 µM
[5]
  GI50: 17 µM

## CC1=CC[C@H]2C(C)(C)CCC[C@]2(C)[C@@]12CC[C@@](C)(CC(=O)N(c1ccccc1)C(C)(C)C(=O)Nc1c(C)cccc1C)O2
[1]
  GI50: 21 µM
[2]
  GI50: 8.7 µM
[3]
  GI50: 22 µM
[4]
  GI50: 37 µM
[5]
  GI50: 5.9 µM

## CCOC(=O)/C(C)=C/C[C@]1(C)CC[C@@]2(O1)C(C)=CC[C@H]1C(C)(C)CCC[C@@]12C
[1]
  GI50: 32 µM
[2]
  GI50: 17 µM
[3]
  GI50: 18 µM
[4]
  GI50: 37 µM
[5]
  GI50: 20 µM

## CC1=CC[C@H]2C(C)(C)CCC[C@]2(C)[C@@]12CC[C@@](C)(CCOC(=O)NCc1cn(CC[C@]3(C)CC[C@@]4(O3)C(C)=CC[C@H]3C(C)(C)CCC[C@@]34C)nn1)O2
[1]
  GI50: > 100 µM
[2]
  GI50: > 100 µM
[3]
  GI50: > 100 µM
[4]
  GI50: > 100 µM
[5]
  GI50: > 100 µM

## CC1=CC[C@H]2C(C)(C)CCC[C@]2(C)[C@@]12CC[C@@](C)(CCn1cc(COc3cccc(OCc4cn(CC[C@]5(C)CC[C@@]6(O5)C(C)=CC[C@H]5C(C)(C)CCC[C@@]56C)nn4)c3)nn1)O2
[1]
  GI50: > 100 µM
[2]
  GI50: > 100 µM
[3]
  GI50: > 100 µM
[4]
  GI50: > 100 µM
[5]
  GI50: > 100 µM

## CC1=CC[C@H]2C(C)(C)CCC[C@]2(C)[C@@]12CC[C@@](C)(CCn1cc(C[C@]3(C)CC[C@@]4(O3)C(C)=CC[C@H]3C(C)(C)CCC[C@@]34C)nn1)O2
[1]
  GI50: 17 µM
[2]
  GI50: 9.3 µM
[3]
  GI50: 17 µM
[4]
  GI50: inactive
[5]
  GI50: 11 µM

## CC1=CC[C@H]2C(C)(C)CCC[C@]2(C)[C@@]12CC[C@@](C)(C/C=C(\C)CO)O2
[1]
  GI50: 15 µM
[2]
  GI50: 16 µM
[3]
  GI50: 16 µM
[4]
  GI50: 19 µM
[5]
  GI50: 18 µM

## CC1=CC[C@H]2C(C)(C)CCC[C@]2(C)[C@@]12CC[C@@](C)(CC(=O)N(Cc1ccccc1)C(C)(C)C(=O)NC(C)(C)C)O2
[1]
  GI50: 3.9 µM
[2]
  GI50: 4.6 µM
[3]
  GI50: 5.3 µM
[4]
  GI50: 12 µM
[5]
  GI50: 11 µM

## CC1=CC[C@H]2C(C)(C)CCC[C@]2(C)[C@@]12CC[C@@](C)(CCO)O2
[1]
  GI50: 16 µM
[2]
  GI50: 17 µM
[3]
  GI50: 17 µM
[4]
  GI50: 21 µM
[5]
  GI50: 19 µM
